Experimental data: ChEMBL document CHEMBL4837210 (Eur J Med Chem, 2021)
Calls of active or inactive are those of the source. No cut-off for these calls is given here.

Columns and labels:
Bacillus pumilus = experiment: Induction of morphological changes in Bacillus pumilus CMCC 63202 assessed as alteration in length measured at 0.5 times MIC after 18 hrs by Phase contrast light microscope analysis (reference value: 1.2 to 3 micrometer); assay type: functional
Streptococcus pyogenes [1] = experiment: Antibacterial activity against erythromycin-resistant Streptococcus pyogenes 2 assessed as bacterial growth inhibition incubated for 24 hrs by CLSI protocol based broth microdilution method; assay type: functional
Staphylococcus aureus [2] = experiment: Bactericidal activity against erythromycin-susceptible Staphylococcus aureus ATCC 25923 measured after 24 hrs by CLSI protocol based method; assay type: functional
Procedure, shortened: (§1)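 MBC after broth microdilution. After 24 h, aliquots from clear wells were plated on tryptic soy agar and incubated aerobically 24 h at 37 °C. MBC was the lowest concentration giving no colonies.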

Staphylococcus aureus [3] = experiment: In vivo antibacterial activity against […] Staphylococcus aureus ATCC 25923 infected in Kunming mouse assessed as reduction in viable bacterial cells at 5 mg/kg, administered 1 hr post bacterial infection and measured after 1 hr post compound treatment; assay type: functional, organism-based
Procedure, shortened: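 Kunming mice (~25 g, 6 per group) infected intravenously with 6 × 10⁷ CFU S. aureus ATCC25923 in 0.2 mL saline. About 1 h later, 1, 5 or 25 mg/kg was given intraperitoneally in 0.5 mL vehicle, with linezolid as reference. Orbital blood (100 µL) was taken before and 1 h after treatment, spread on MH agar and counted after 24 h.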

Staphylococcus aureus [4] = experiment: Antibacterial activity against penicillin-resistant Staphylococcus aureus assessed as inhibition of bacterial growth measured by broth microdilution method; assay type: functional; details: time 24 hrs
Procedure, shortened: (§2)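 Broth microdilution MIC. A 0.5 McFarland suspension was diluted 10-fold and added at 1.5 × 10⁷ cfu/mL to 2-fold dilutions (0.125–64) in Mueller Hinton broth. Incubated aerobically 24 h at 37 °C. MIC was the lowest concentration with no visible turbidity.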

Enterococcus faecalis = experiment: Antibacterial activity against vancomycin-susceptible Enterococcus faecalis ATCC 29212 assessed as bacterial growth inhibition incubated for 24 hrs by CLSI protocol based broth microdilution method; assay type: functional
Streptococcus pyogenes [5] = experiment: Antibacterial activity against erythromycin-susceptible Streptococcus pyogenes clinical isolate 1 assessed as bacterial growth inhibition incubated for 24 hrs by CLSI protocol based broth microdilution method; assay type: functional
Enterococcus faecium = experiment: Antibacterial activity against vancomycin-resistant Enterococcus faecium ATCC 51559 assessed as bacterial growth inhibition incubated for 24 hrs by CLSI protocol based broth microdilution method; details: ATCC 51559, 24 h
Bacillus subtilis = experiment: Bactericidal activity against penicillin-susceptible Bacillus subtilis ATCC 9372 measured after 24 hrs by CLSI protocol based method; assay type: functional
Procedure, shortened: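 MBC followed on from the 24 h broth microdilution MIC plates. Aliquots from clear wells were spread on tryptic soy agar and incubated aerobically at 37 °C for 24 h. MBC was the minimum concentration giving no colonies.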

Staphylococcus aureus [6] = experiment: Bactericidal activity against […] Staphylococcus aureus ATCC 25923 assessed as log reduction in colony forming unit at 2 times MIC after 24 hrs by time kill assay; assay type: functional
Procedure, shortened: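 Samples at 0, 3, 6, 9, 12 and 24 h were serially diluted in MH broth and plated on tryptic soy agar. CFU/mL from colony counts after 24 h at 37 °C.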

Pseudomonas aeruginosa = experiment: Inhibition of biofilm formation in Pseudomonas aeruginosa ATCC 27853 at 64 ug/ml incubated for 18 hrs by crystal violet staining based method; assay type: functional, organism-based; details: dose 64.0 µg/ml
Procedure, shortened: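 P. aeruginosa ATCC27853 was grown overnight in MH medium, washed and diluted to OD₆₂₀ 0.05, grown to mid-log (OD₆₂₀ 0.3–0.5), then rediluted to 0.05. Cultures were grown statically with compound at 37 °C for 18 h. Wells were washed with PBS, fixed in methanol for 15 min and stained with 0.1% crystal violet for 30 min. Stain was solubilized in 1% SDS and read at A540, in triplicate.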

Staphylococcus aureus [7] = experiment: Bactericidal activity against methicillin-resistant Staphylococcus aureus ATCC 43300 measured after 24 hrs by CLSI protocol based method; assay type: functional; procedure, shortened: as §1
Staphylococcus aureus [8] = experiment: Antibacterial activity against methicillin-resistant Staphylococcus aureus ATCC 43300 assessed as inhibition of bacterial growth by broth microdilution method; assay type: functional; details: time 24 hrs; procedure, shortened: as §2
Staphylococcus aureus [9] = experiment: Antibacterial activity against erythromycin-susceptible Staphylococcus aureus ATCC 25923 assessed as bacterial growth inhibition incubated for 24 hrs by CLSI protocol based broth microdilution method; assay type: functional

`C[n+]1c2ccccc2c(/C=C/c2ccc(C(C)(C)C)cc2)c2ccccc21.[I-]` showed an Activity (Bacillus pumilus) of 20 um, an MIC (Streptococcus pyogenes [1]) of 0.25 µg/mL and an MBC (Staphylococcus aureus [2]) of 2 µg/mL. For the same compound, the Activity (Staphylococcus aureus [3]) was “Active”, the MIC (Staphylococcus aureus [4]) was 2 µg/mL and the MIC (Enterococcus faecalis) was 2 µg/mL. For the same compound, the MIC (Streptococcus pyogenes [5]) was < 0.125 µg/mL, the MIC (Enterococcus faecium) was 2 µg/mL and the MBC (Bacillus subtilis) was 0.5 µg/mL. For the same compound, the Activity (Staphylococcus aureus [6]) was 2.43 CFU, the inhibition (Pseudomonas aeruginosa) was “inactive” and the MBC (Staphylococcus aureus [7]) was 4 µg/mL. The MIC (Staphylococcus aureus [8]) was 1 µg/mL and the MIC (Staphylococcus aureus [9]) was 0.5 µg/mL.
